A selection: hits, their analogues and other compounds. The true share with any hit is near 1.9%.
M5 antag: blocks acetylcholine activation of human M5 receptor. CHO-hM5 cells, Fluo-8 calcium fluorescence, ACh EC80. hit rate 0.59% among 360,000. P08912. AID 624040. inhibition, % at 3 µM;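 active = inhibition above a per-plate cutoff, the mean of that plate's test compounds plus 3 SD, cut at about 27% in these data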;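 note: 0% = acetylcholine EC80 with DMSO and 100% = DMSO without agonist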
Target sequence (P08912 whole entry, looked up): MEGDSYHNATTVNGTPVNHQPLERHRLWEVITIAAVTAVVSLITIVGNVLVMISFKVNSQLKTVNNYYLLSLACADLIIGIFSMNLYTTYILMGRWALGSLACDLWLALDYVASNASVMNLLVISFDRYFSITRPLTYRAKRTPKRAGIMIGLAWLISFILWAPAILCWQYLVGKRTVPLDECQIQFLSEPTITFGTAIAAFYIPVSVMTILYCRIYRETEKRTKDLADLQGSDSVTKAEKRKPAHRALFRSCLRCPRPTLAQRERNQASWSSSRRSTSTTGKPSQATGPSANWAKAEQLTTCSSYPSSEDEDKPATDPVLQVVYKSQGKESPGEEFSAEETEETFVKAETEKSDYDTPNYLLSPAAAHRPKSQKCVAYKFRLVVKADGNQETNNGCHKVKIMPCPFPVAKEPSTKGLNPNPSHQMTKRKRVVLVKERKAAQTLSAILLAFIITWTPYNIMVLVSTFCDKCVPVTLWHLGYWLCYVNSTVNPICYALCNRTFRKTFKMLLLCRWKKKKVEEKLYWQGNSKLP
CHRM4 antagonist: CHRM4 antagonism in calcium assay | AID 624125 | hit rate 0.73% among 360,000 | inhibition, % at 3 µM | CHO-hM4 cells, ACh EC80, Fluo-8 calcium fluorescence | P08173;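 active = inhibition above its plate's cutoff, the mean inhibition of sample wells plus 3 SD, cut at about 27% in these data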;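 note: 0% = acetylcholine EC80 with DMSO and 100% = DMSO without agonist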
M5 PAM: potentiates acetylcholine response at human M5 receptor; P08912; CHO-K1 hM5, Fluo-8 calcium, ACh EC20 PAM; 0% = ACh EC20, 100% = ACh EC100; activation, % at 3 µM; hit rate 0.3% among 360,000;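 active = activation above the run cutoff, the mean activation of all test compounds plus 3 SD, cut at about 18% in these data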
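System: CHO-K1 cell line with stable human muscarinic M5 receptor expression | Also added: EC20 acetylcholine as agonist stimulus | Compound: One concentration, 3 µM final (nominal) | Timing: Fluo-8 loading 80 min at 37 °C plus 30 min room temperature | Measured by: Fluo-8 calcium dye fluorescence, kinetic read | Read-out basis: % activation, ACh-normalized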
CHRM4 PAM: CHRM4 positive allosteric modulation | hit rate 0.4% among 360,000 | activation, % at 3 µM | P08173 | CHO-K1 hM4/Gqi5, Fluo-8 calcium fluorescence, ACh EC20; 0% = ACh EC20, 100% = maximal ACh;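 active = activation above its plate's cutoff, the mean activation of sample wells plus 3 SD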
CHRM5 agonist: CHRM5 agonism in calcium assay. P08912. activation, % at 3 µM. CHO-K1 hM5 cells, Fluo-8 calcium fluorescence; 0% DMSO wells, 100% maximal acetylcholine response. hit rate 0.19% among 360,000. AID 624037;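 active = activation above the run's mean over test compounds plus 3 SD, cut at about 23% in these data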;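 note: signal is peak over basal fluorescence ratio across the kinetic read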
CHRM4 agonist: agonists of human muscarinic M4 receptor (CHRM4); CHO-K1 hM4/Gqi5, Fluo-8 calcium fluorescence; vehicle 0%, full acetylcholine response 100%; activation, % at 3 µM; hit rate 0.14% among 360,000; AID 624127;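 active = activation above the run mean over all test wells plus 3 SD, cut at about 32% in these data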;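 note: peak over basal fluorescence ratio per well then scaled between controls; 0% = DMSO wells and 100% = acetylcholine at EC100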
An asterisk follows results filed as active.

SMILES | M5 antag | CHRM4 antagonist | M5 PAM | CHRM4 PAM | CHRM5 agonist | CHRM4 agonist
O=C(O)CC1(O)C(=O)N(Cc2ccccc2)c2ccccc21 (centres undefined) | -0.3 | 2.7 | 1.2 | -3.0 | 0.8 | -0.1
CC1(C)[C@H]2CC=C(CN3CCC(N4CCC(C(=O)N5CCCC5)CC4)CC3)[C@@H]1C2 | 8.2 | 55.8* | -6.3 | -50.0 | -17.4 | 0.5
CCN(CC)CCNC(=O)C12CC3CC(C)(CC(C)(C3)C1)C2 | 9.1 | 14.6 | -13.2 | -13.2 | -7.5 | 1.9
COc1ccc(Oc2nnc(-c3ccccc3)cc2C#N)cc1 | 0.1 | -0.3 | 9.8 | 26.7* | -1.9 | 1.2
O=C(CCn1c(=S)[nH]c2ccccc2c1=O)NCC1CCCO1 (centres undefined) | -2.9 | -25.0 | -3.7 | 19.1* | 1.8 | 0.5
CC1=NOC(=O)/C1=C/c1ccc(-c2ccc(Cl)cc2)o1 | 16.9 | 34.0* | -6.6 | -2.2 | 1.7 | 8.8
COC(=O)c1cc(NC(=O)Nc2ccccc2)ccc1Cl | 31.3* | -2.0 | -18.5 | -21.1 | 8.4 | 24.9
CC(C)C[C@H](NC(=O)c1nc[nH]c1C(=O)N1CCN(C(=O)OC(C)(C)C)CC1)C(=O)OC(C)(C)C | 5.6 | 0.5 | 9.6 | 25.3* | 0.6 | 0.2
Cc1ccc(C(C)C)c(OCC(=O)NNC(=O)Nc2ccccc2)c1 | 6.4 | 5.6 | 0.2 | -7.2 | 4.7 | 3.3
Cc1csc(-c2nc3ccccc3n2C(C(=O)Nc2c(C)cccc2C)C2CC2)c1 (centres undefined) | -10.3 | -28.4 | 5.4 | 11.6 | 1.5 | 0.3
Cc1ccc(NC(=O)CN(C)C(=O)c2ccc(NS(=O)(=O)c3cccc([N+](=O)[O-])c3)cc2)cc1 | 0.6 | 7.9 | 3.2 | 0.4 | -2.9 | 0.5
CCC(=O)c1c[nH]c(C(=O)N2CCOCC2)c1 | -0.9 | 6.1 | 3.3 | -4.2 | -3.4 | 0.4
COC(=O)c1ccc(CN2CCCC(CCC(=O)NCc3ccc(C)o3)C2)cc1 (centres undefined) | 8.4 | 59.0* | 0.5 | -20.3 | -10.9 | 0.5
O=C(CCl)N(c1ccc(Cl)cc1)c1c[nH]c2ccccc12 | 6.3 | 34.8* | 5.1 | 5.3 | 8.4 | 8.1
CCOC(=O)C1CCCN(C(=O)COc2ccccc2F)C1 (centres undefined) | 7.3 | 1.7 | -3.5 | 3.5 | 0.2 | 1.5
COC(=O)CSc1ncnc2c1sc1nc(N3CCOCC3)c3c(c12)CCCC3 | -1.6 | 4.7 | -1.6 | 4.3 | -2.6 | 1.1
CC1(C)Cc2c(c(N3CCOCC3)nc3sc(C(=O)Nc4ccccc4)c(N)c23)CO1 | -7.3 | -13.4 | 3.3 | 4.5 | -0.5 | 4.9
COc1ccc(CC(=O)NC(C)c2nnc(SCCC(=O)Nc3ccccc3)n2C)cc1 (centres undefined) | -9.7 | 11.0 | 18.1* | 12.0 | 4.2 | 1.1
CCN(C(=O)COC(=O)Cc1c[nH]c2ccccc12)C1CCS(=O)(=O)C1 (centres undefined) | -15.3 | -19.0 | 15.1 | 19.1* | -3.3 | 1.4
CSCCC(NC(=O)c1ccco1)C(=O)N1CCCC(C(F)(F)F)C1 (centres undefined) | -5.6 | 3.9 | 5.3 | 12.7 | -0.2 | 0.9
COC(=O)c1cc(Br)c(=O)n(-c2nccs2)c1 | -12.0 | -14.6 | 5.0 | 28.1* | -1.5 | 0.8
CCOC(=O)c1ccc(N=c2scc(C)n2CC)cc1 | 15.8 | -7.7 | -5.6 | -7.6 | -8.3 | -0.6
O=c1c(-c2ccccc2)c(O)c2cccc3c2n1CCC3 | -2.8 | -15.0 | 1.7 | 17.3* | -2.9 | 0.2
Cc1ccc(NC(=O)Cn2cc(C=O)c3ccccc32)cc1 | 26.4 | 2.8 | -14.0 | -7.0 | -2.6 | 6.7
O=C(O)c1cc2c(N3CCC(Cc4ccccc4)CC3)ncnc2s1 | -4.2 | 9.5 | -0.5 | 7.2 | 1.1 | 0.7
CCOC(=O)C1CCN(C(=O)COC(=O)/C=C/c2cccc(OC)c2OC)CC1 | 2.9 | -12.1 | 0.9 | 18.2 | 24.1* | 6.7
Cc1cc(C)nc(NS(=O)(=O)c2ccc(NC(=O)CSc3nc4ccccc4[nH]3)cc2)n1 | 0.0 | -1.2 | 2.0 | 11.2 | -3.2 | 0.3
Cc1ccc(Cl)cc1N1CCN(C(=O)CSc2nnc3n2C(C)(C)Cc2ccccc2-3)CC1 | 40.9* | 33.3* | -23.9 | -17.9 | 4.3 | 13.1
S=c1[nH]ncn2c1cc1oc3ccccc3c12 | 6.0 | 0.8 | -7.6 | -7.5 | 1.6 | 0.0

Compound activity as filed in PubChem.
